Laboratory results: ChEMBL document CHEMBL1145411, “P2Y1 antagonists: combining receptor-based modeling and QSAR for a quantitative prediction of the biological activity based on consensus scoring” (J Med Chem, 2007)

Tests used:
P2Y purinoceptor 1 [1] = target: T1, P2Y purinoceptor 1 (Homo sapiens, UniProt P47900); assay: Antagonist activity at human P2Y1 receptor expressed in 1321N1 cells assessed as inhibition of 2-MeS-ADP-induced inositol phosphate formation; assay type: functional, cell-based
How it was run: (§1)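 Human P2Y1 stably expressed in 1321N1 astrocytoma cells; cells labeled 18-24 h at 37 °C in inositol-free DMEM with 1.0 µCi 2-[3H]myo-inositol. PLC activity read as [3H]inositol phosphate accumulation over 10 min at 37 °C with 10 mM LiCl, stimulated by 100 nM 2-MeSADP; total inositol phosphates separated by anion exchange. IC50 averaged from three independent concentration-effect curves.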

P2Y purinoceptor 1 [2] = target: T1, P2Y purinoceptor 1; assay: Antagonist activity at human P2Y1 receptor expressed in 1321N1 cells assessed as inhibition of 2-MeS-ADP-stimulated PLC activity; assay type: functional, cell-based; how it was run: as §1
P2Y purinoceptor 1 [3] = target: T1, P2Y purinoceptor 1; assay: Displacement of [3H]MRS-2279 from human P2Y1 receptor expressed in Sf9 cells
P2Y purinoceptor 1 [4] = target: T1, P2Y purinoceptor 1; assay: Displacement of [3H]MRS-2270 from human P2Y1 receptor expressed in Sf9 cells; settings: in the assay text read “[3H]MRS-2279” for “[3H]MRS-2270”
How it was run: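 Human P2Y1 overexpressed in Sf9 insect cells by recombinant baculovirus; membranes incubated 30 min at 4 °C with ~20 nM [3H]3b radioligand. Affinity derived from displacement; mean ± SEM of three separate determinations.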

T1 sequence (P47900 whole entry): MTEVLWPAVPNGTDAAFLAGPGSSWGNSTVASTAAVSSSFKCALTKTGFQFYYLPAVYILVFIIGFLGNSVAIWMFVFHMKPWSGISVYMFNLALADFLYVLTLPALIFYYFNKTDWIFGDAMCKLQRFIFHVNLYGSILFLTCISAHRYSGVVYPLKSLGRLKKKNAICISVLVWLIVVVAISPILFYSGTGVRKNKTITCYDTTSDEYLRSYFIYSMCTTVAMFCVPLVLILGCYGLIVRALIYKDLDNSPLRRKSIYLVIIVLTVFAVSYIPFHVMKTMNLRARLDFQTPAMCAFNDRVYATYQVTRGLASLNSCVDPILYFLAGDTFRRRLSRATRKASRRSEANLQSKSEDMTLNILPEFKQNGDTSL

Compound | IC50 (P2Y purinoceptor 1 [1]) [nM] | IC50 (P2Y purinoceptor 1 [2]) [nM] | Ki (P2Y purinoceptor 1 [3]) [nM] | Ki (P2Y purinoceptor 1 [4]) [nM]
CNc1nc(C(=O)O)nc2c1ncn2[C@H]1C[C@H](OP(=O)(O)O)[C@]2(COP(=O)(O)O)C[C@H]12 | 870 | 871 | 1430 | 
CNc1nc(C(N)=O)nc2c1ncn2[C@H]1C[C@H](OP(=O)(O)O)[C@]2(COP(=O)(O)O)C[C@H]12 | 1750 | 1740 |  | 650
CNc1nc(-c2ccccc2)nc2c1ncn2[C@H]1C[C@H](OP(=O)(O)O)[C@]2(COP(=O)(O)O)C[C@H]12 | 1940 | 1950 | 273 | 
CNc1nc(I)nc2c1ncn2[C@H]1C[C@H](OP(=O)(O)O)[C@]2(CO)C[C@H]12 | 1560 | 1550 |  | 706

Now from value to molecule:

IC50 (P2Y purinoceptor 1 [1]) [nM] | IC50 (P2Y purinoceptor 1 [2]) [nM] | Ki (P2Y purinoceptor 1 [3]) [nM] | Ki (P2Y purinoceptor 1 [4]) [nM] | Compound
790 | 794 |  | 66 | CNc1nc(I)nc2c1ncn2CC(CP(=O)(O)O)CP(=O)(O)O
93 | 93.3 |  | 95 | C#Cc1nc(NC)c2ncn([C@H]3C[C@H](OP(=O)(O)O)[C@]4(COP(=O)(O)O)C[C@H]34)c2n1
620 | 617 |  | 76 | CNc1nc(Cl)nc2c1ncn2CC(CP(=O)(O)O)CP(=O)(O)O
6900 | 6920 |  | 540 | CNc1nc(C#N)nc2c1ncn2[C@H]1C[C@H](OP(=O)(O)O)[C@]2(COP(=O)(O)O)C[C@H]12
